In paper PMC4982705 (Biochemical pharmacology, 2016):

Assays:
Assay in all cases: intrinsic fluorescence titration
Format in all cases: binding
[1] = target: SULT1B1 (hSULT1B1, wildtype) (Homo sapiens, UniProt O43704, K266E)
[2] = target: SULT1B1 (hSULT1B1, wildtype) (Homo sapiens, UniProt O43704)
Outline: (§1)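 Ligand: PAP (cofactor product). Protein: N-terminal 6xHis human SULT1B1, expressed in E. coli BL21-DE3-RIL (IPTG, 20°C) and purified on Ni-NTA. 0.20 µM enzyme in 10 mM sodium phosphate pH 7.8, 10% glycerol, 150 mM NaCl. PAP titrated in; each step mixed 15 s, then intrinsic fluorescence (ex 282, em 338) read for 15 s. Kd from one-site hyperbolic fit; triplicate runs.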

[3] = target: SULT1B1 (hSULT1B1, wildtype) (Homo sapiens, UniProt O43704, E275K)
SULT1B1 (hSULT1B1, wildtype) (Homo sapiens, UniProt O43704, E275K), sequence (O43704 whole entry E275K): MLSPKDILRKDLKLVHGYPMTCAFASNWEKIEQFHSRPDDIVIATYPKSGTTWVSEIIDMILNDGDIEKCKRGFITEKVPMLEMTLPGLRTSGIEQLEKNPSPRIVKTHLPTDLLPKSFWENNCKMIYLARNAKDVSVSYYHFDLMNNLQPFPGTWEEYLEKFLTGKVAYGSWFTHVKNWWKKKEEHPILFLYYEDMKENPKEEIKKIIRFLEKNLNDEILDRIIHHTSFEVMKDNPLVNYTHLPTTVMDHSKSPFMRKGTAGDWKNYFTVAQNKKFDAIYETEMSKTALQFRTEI
Outline: as §1

[4] = target: SULT1B1 (hSULT1B1, wildtype) (Homo sapiens, UniProt O43704, E275K/H109Y)
SULT1B1 (hSULT1B1, wildtype) (Homo sapiens, UniProt O43704, E275K/H109Y), sequence (O43704 whole entry H109Y/E275K): as the sequence (O43704 whole entry E275K) above, with H109Y counted along it
Outline: as §1

[5] = target: SULT1B1-K266E/E275K heterodimer (Homo sapiens, UniProt O43704, E275K/K266E)
SULT1B1-K266E/E275K heterodimer, sequence (O43704 whole entry K266E): as the sequence (O43704 whole entry E275K) above, with K266E, K275E counted along it
SULT1B1-K266E/E275K heterodimer, sequence (O43704 whole entry E275K): as the sequence (O43704 whole entry E275K) above
Outline: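 His-tagged K266E and E275K SULT1B1 subunits were purified separately from E. coli, then co-incubated at normalized concentrations for 1 h on ice to form the heterodimer. 0.20 µM enzyme in 10 mM sodium phosphate pH 7.8, 10% glycerol, 150 mM NaCl. PAP added stepwise; intrinsic fluorescence (ex 282/em 338) averaged over 15 s after 15 s mixing. Kd from one-site hyperbolic fit; triplicate.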

SULT1B1 (hSULT1B1, wildtype) (Homo sapiens, UniProt O43704), sequence (O43704 whole entry): as the sequence (O43704 whole entry E275K) above, with K275E counted along it
SULT1B1 (hSULT1B1, wildtype) (Homo sapiens, UniProt O43704, K266E), sequence (O43704 whole entry K266E): as the sequence (O43704 whole entry E275K) above, with K266E, K275E counted along it

Kd [1]: 1470 nM
Kd [2]: 106 ± 9 nM
Kd [3]: 80 ± 9 nM
Kd [4]: 668 ± 31 nM
Kd [5]: 180 ± 6 nM
SMILES: Nc1ncnc2c1ncn2[C@@H]1O[C@H](COP(=O)(O)O)[C@@H](OP(=O)(O)O)[C@H]1O [PAP, 3′,5′-diphosphoadenosine]
